According to PMC4876142 (Pharmacology Research & Perspectives, 2016):
“Also recorded” adds a separate entry of the source. Values belong to the compound of their own block, whether it stands above or below them.

What was measured:
human TRPM3-3 = human TRPM3-3 (Homo sapiens, UniProt Q9HCF6); type: cell-based; settings: 100 μmol/L Dic applied during sustained response; Nif 30 μmol/L
[1] = system: human TRPM3s (TRPM3_1325, TRPM3-3, TRPM3-9); assay: Whole-cell patch clamp in HEK-TRPM3s cells; type: cell-based
human TRPM3-S = assay: Whole-cell patch clamp, constitutive spontaneous currents in HEK-TRPM3-S cells; type: cell-based; settings: 10 and 30 μmol/L Dic; absence of PregS
[2] = system: wild-type control HEK293 cells; assay: Whole-cell patch clamp in wild-type control HEK293 cells; type: cell-based, human; settings: 10 and 30 μmol/L Dic; cells without TRPM3s
Outline: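 Untransfected HEK293 cells, whole-cell mode, 2.5–5 MΩ electrodes, 25 ± 1°C. Pipette (mmol/L): Cs-aspartate 110, CsCl 30, MgCl2 1, HEPES 10, EGTA 1, Na2ATP 2, pH 7.2. HEPES-buffered bath at pH 7.4 with 2.2 CaCl2. Ramps from −110 to +90 mV (400 msec) every 10 sec from −10 mV holding. Junction potential corrected, leak uncorrected. Test compound at 10 and 30 μmol/L.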

TRPM2 = TRPM2 (Homo sapiens, UniProt O94759); assay: Ca2+ measurement in HEK293 cells transfected with TRPM2; type: cell-based
Sequence of TRPM2 (O94759 whole entry): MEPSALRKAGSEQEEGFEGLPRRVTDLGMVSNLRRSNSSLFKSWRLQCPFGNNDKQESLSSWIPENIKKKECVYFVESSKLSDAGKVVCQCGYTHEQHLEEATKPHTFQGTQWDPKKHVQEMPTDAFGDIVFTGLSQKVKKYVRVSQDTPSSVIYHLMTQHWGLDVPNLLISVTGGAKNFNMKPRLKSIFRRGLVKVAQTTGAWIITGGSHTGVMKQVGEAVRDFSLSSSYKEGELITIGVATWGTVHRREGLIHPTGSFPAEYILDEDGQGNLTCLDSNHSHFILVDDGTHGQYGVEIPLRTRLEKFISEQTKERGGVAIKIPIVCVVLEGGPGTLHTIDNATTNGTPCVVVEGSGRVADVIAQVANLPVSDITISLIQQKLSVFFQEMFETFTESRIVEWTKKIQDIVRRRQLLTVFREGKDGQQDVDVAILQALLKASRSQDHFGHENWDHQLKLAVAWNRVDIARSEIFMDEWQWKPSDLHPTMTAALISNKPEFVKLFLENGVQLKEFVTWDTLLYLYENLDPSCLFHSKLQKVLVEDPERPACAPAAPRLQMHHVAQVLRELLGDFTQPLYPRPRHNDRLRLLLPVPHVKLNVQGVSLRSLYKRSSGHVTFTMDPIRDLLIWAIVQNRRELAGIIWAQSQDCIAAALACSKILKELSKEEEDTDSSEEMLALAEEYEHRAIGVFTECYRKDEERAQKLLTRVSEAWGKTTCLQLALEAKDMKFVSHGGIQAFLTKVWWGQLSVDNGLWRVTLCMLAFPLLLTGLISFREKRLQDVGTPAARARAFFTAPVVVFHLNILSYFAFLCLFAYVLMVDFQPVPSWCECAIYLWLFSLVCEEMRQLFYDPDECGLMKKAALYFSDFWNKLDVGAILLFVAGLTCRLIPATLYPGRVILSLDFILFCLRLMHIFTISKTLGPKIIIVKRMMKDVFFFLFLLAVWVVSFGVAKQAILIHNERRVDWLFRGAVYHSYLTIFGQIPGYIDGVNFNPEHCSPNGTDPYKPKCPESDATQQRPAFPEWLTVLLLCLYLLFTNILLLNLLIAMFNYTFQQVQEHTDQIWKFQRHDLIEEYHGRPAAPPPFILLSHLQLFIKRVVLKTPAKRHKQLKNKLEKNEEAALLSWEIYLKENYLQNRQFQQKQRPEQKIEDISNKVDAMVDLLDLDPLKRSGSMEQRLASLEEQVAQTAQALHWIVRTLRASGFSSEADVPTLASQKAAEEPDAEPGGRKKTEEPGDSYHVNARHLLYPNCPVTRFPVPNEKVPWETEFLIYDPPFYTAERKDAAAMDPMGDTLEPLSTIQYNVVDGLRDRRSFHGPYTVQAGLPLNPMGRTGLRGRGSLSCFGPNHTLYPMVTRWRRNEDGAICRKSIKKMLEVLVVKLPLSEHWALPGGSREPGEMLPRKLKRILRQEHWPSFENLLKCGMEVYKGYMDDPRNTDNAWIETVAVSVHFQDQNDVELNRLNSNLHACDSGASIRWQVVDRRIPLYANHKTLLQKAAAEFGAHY

TRPM8 = assay: Ca2+ measurement in HEK293 cells transfected with TRPM8; type: cell-based, human; settings: 100 μmol/L Dic; Men 100 μmol/L
TRPV4 = TRPV4 (Homo sapiens, UniProt Q9HBA0); assay: Ca2+ measurement in HEK293 cells transfected with TRPV4; type: cell-based
Sequence of TRPV4 (Q9HBA0 whole entry, canonical isoform): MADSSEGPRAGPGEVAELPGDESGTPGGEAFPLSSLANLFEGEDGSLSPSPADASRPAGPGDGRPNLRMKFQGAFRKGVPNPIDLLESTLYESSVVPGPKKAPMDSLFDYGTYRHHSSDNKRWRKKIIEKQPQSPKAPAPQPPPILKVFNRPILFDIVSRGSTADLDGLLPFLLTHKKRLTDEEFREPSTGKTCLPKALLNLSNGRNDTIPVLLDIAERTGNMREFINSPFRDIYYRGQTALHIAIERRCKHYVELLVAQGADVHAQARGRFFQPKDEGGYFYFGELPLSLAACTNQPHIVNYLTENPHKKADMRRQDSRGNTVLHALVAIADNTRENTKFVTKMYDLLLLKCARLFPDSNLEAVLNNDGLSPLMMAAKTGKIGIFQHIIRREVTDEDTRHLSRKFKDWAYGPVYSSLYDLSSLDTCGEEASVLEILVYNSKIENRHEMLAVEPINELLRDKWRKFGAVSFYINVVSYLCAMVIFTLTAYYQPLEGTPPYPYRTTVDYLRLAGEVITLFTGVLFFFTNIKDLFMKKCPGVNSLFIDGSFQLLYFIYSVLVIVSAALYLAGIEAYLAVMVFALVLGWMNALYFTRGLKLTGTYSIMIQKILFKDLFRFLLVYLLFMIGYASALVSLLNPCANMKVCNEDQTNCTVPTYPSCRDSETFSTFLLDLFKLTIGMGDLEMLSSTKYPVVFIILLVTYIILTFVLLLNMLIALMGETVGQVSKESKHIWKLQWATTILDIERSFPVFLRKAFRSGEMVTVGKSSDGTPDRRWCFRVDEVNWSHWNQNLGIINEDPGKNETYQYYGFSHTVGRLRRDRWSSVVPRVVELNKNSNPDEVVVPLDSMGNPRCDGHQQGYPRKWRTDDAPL

human TRPM3 isoforms = human TRPM3 isoforms (Homo sapiens, UniProt Q9HCF6); type: cell-based; settings: concentration-dependent
Sequence of human TRPM3 isoforms (Q9HCF6 whole entry, canonical isoform): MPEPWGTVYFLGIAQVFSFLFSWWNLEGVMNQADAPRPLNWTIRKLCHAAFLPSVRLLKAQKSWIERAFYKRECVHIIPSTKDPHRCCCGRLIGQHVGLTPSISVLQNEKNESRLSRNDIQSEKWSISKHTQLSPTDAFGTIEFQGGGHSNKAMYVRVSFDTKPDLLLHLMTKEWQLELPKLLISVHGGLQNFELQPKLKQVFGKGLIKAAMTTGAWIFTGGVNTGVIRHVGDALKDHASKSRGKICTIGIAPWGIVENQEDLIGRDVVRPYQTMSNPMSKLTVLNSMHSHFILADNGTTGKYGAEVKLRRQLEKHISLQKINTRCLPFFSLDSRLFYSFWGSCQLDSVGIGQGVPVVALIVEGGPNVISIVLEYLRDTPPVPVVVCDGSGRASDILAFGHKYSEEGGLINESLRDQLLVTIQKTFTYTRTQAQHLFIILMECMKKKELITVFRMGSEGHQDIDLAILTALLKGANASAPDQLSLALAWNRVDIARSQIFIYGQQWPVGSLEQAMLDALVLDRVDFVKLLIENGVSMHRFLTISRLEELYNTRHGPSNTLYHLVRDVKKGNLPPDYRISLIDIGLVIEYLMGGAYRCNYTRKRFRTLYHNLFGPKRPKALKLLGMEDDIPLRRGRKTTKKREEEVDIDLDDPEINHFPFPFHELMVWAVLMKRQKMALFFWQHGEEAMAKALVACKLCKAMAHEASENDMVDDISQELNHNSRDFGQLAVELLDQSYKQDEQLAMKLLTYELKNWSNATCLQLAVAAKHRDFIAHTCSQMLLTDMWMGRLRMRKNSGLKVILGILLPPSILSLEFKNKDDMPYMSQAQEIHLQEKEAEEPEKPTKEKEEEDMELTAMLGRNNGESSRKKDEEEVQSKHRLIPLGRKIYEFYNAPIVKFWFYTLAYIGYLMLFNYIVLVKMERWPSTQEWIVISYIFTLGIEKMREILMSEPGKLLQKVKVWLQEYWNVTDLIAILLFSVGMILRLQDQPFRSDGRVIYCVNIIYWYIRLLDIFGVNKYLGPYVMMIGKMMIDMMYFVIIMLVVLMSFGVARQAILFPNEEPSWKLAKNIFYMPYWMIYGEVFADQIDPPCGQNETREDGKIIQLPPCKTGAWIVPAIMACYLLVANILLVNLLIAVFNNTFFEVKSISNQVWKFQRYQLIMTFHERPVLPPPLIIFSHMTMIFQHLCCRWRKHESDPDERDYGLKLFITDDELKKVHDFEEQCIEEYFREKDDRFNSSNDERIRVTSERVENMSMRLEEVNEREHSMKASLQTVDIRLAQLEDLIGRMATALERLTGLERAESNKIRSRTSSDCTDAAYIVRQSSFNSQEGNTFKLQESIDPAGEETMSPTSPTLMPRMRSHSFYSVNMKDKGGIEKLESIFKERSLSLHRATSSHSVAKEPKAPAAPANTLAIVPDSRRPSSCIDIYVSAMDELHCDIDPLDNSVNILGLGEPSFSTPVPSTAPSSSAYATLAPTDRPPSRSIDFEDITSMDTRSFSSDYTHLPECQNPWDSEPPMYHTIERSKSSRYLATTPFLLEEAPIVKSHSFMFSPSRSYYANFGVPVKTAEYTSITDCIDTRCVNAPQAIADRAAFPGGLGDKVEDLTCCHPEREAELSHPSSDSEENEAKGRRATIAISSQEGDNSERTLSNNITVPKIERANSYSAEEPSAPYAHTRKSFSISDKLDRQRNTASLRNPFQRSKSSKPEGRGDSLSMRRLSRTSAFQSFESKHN

human COX-1 / COX-2 = settings: times potent for COX-1; ref Jett et al. 1999; cited from earlier work
TRPC6-like channel = settings: 500 μmol/L; without affecting channel conductance; ref Ilatovskaya et al. 2011; cited from earlier work
TRPC5 = settings: read-out: IC50 for TRPC5; ref Jiang et al. 2012; cited from earlier work
guinea pig ileum = settings: ref Fujimoto et al. 2006; cited from earlier work
mouse = settings: ref Tajino et al. 2007; cited from earlier work
mouse TRPM3α2 (mTRPM3α2) = settings: read-out: IC50 against mTRPM3α2; ref Klose et al. 2011; cited from earlier work
[3] = target: endogenous TRPM3 in nIMR-32 cells (Homo sapiens, UniProt Q9HCF6); assay: Ca2+ measurement in differentiated neuronal IMR-32; type: cell-based; settings: 30 μmol/L; some nIMR-32 cells, not non-neuronal IMR-32 cells
Sequence of endogenous TRPM3 in nIMR-32 cells (Q9HCF6 whole entry): as the sequence (Q9HCF6 whole entry, canonical isoform) above

agonist effect on intracellular Ca2+ concentration (human TRPM3 isoforms): induced Ca^2+ response
Compound: COC(=O)C1=C(C)NC(C)=C(C(=O)OC)C1c1ccccc1[N+](=O)[O-] [Nif, nifedipine]

agonist Ca2+ response in nIMR-32 cells [3]: evoked a Ca^2+ response
agonist effect on intracellular Ca2+ concentration (human TRPM3 isoforms): induced elevation
Compound: pregnenolone sulfate [PregS]

Further lines, the compound ahead of its results:

Compound: O=C(O)Cc1ccccc1Nc1c(Cl)cccc1Cl [Dic, diclofenac]
Nif-evoked sustained Ca2+ response versus PregS response (human TRPM3-3): clearly resistant
reversibility of current inhibition after withdrawal ([1]; 10 and 30 μmol/L Dic, 30 μmol/L PregS): immediately reversed
effect on PregS-evoked inward and outward currents ([1]; 10 and 30 μmol/L Dic, 30 μmol/L PregS, whole-cell): inhibited
voltage dependence of inhibition ([1]; comparison between -80 mV and +80 mV): voltage‐independent
effect on constitutive spontaneously active TRPM3-S currents (human TRPM3-S): substantially inhibited; also recorded: significantly inhibited
effect on small basal currents evoked by ramp voltage commands [2]: did not affect
IC50 (TRPM2): > 100 µM
effect on H2O2-induced Ca2+ response (TRPM2; 100 μmol/L Dic, H2O2 1 mmol/L): failed to inhibit
effect on Men-induced Ca2+ response (TRPM8): failed to inhibit; also recorded: resistant
IC50 (TRPV4): > 100 µM
effect on GSK-induced Ca2+ response (TRPV4; 100 μmol/L Dic, GSK 3 nmol/L): failed to inhibit
effect on Nif-induced TRPM3-dependent Ca2+ responses (human TRPM3 isoforms; 30 μmol/L Nif): significantly inhibited
preference to inhibit COX-1 than COX-2 (human COX-1 / COX-2): 1.6 times
effect on TRPC6-like channel activity (TRPC6-like channel): decreased
IC50 (TRPC5): 170 µM
effect on capsaicin-induced ileum relaxation (guinea pig ileum): no effects
effect on Men-evoked hyperthermia (mouse): no effects

Compound: COc1ccc2c(c1)c(CC(=O)O)c(C)n2C(=O)c1ccc(Cl)cc1 [Ind, indomethacin]
preference to inhibit COX-1 than COX-2 (human COX-1 / COX-2): 25 times

Compound: Cc1cccc(Nc2ccccc2C(=O)O)c1C [mefenamic acid]
IC50 (mouse TRPM3α2 (mTRPM3α2)): 6.6 µM
